APP 5'UTR act: APP 5'UTR luciferase reporter activation; SH-SY5Y APP 5'UTR luciferase reporter, luminescence; zero percent = DMSO vehicle wells; activation, % at 2 µM; hit rate 1% among 190,000; AID 1276;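 active means activation above a set limit, based on mean plus 3 SD of controls, cut at about 140% in these data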
FLuc act counter: firefly luciferase counter-screen for stimulation assays; activation factor at 10 µM; ATPlite luciferase biochemical, luminescence, 10 min; 0 = ATP-free wells, 1 = DMSO control; 200,000 tested, under 10 active; AID 1027;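 active means luciferase activation factor, scaled between plate controls, of at least 2 with compound at 10 µM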
Target sequence (P08659 whole entry, looked up): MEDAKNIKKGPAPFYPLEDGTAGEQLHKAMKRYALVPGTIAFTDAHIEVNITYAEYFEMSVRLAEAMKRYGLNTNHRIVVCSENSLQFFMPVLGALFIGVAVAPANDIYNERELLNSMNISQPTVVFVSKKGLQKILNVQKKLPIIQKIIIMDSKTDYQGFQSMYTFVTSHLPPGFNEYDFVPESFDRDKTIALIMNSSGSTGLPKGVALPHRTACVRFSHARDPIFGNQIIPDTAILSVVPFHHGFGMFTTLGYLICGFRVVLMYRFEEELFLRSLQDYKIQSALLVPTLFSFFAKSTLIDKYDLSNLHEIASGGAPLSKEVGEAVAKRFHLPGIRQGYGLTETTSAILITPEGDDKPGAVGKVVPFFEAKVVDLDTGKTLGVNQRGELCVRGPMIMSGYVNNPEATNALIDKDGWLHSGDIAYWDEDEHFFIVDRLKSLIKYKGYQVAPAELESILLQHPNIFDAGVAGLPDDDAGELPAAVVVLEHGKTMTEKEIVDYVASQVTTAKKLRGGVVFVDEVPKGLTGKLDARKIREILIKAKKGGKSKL
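System: cell-free luciferase reagent; medium: PBS as buffer for the ATP substrate; doses: test compounds dosed from 2 mM stocks in 100% DMSO; incubation: 10 min, room temperature; measured by: luminescence from luciferase reaction; read-out: luciferase activation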
PPC-1+TRAIL kill: compounds killing PPC-1 cancer cells with TRAIL present (potentiator screen, no TRAIL-free arm); PPC-1 cells + TRAIL, ATPLite viability luminescence; cell killing (% activity), % at 4 µM or 5 µM; hit rate 0.41% among 220,000; AID 1443;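 active means cell killing above 50% in the first pass at 4 µM, then a duplicate retest at 5 µM averaging 50% or more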;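 further: plate controls were cells with TRAIL plus DMSO for no effect and medium-only wells lacking cells for full effect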
NF-kB expr up: NF-kB expression increase, human neuronal cells. NF-kB reporter expression; stronger effect = higher value. fold change at 12.5 µM. hit rate 1.6% among 190,000; in the data active means fold change above about 3.3
C8 TRAIL sens: sensitizes caspase-8 expressing cells to TRAIL; inhibition (viability loss, TRAIL sensitization), % at 10 µM; NB7+C8 cells + TRAIL, ATPlite viability luminescence; hit rate 1% among 360,000;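 active means compounds causing at least 50% loss of cell viability in the single-dose screen, relative to plate controls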
FLuc inhib CS: counter-screen for luciferase assay inhibitors: firefly luciferase inhibition | P08659 | ATPLite firefly luciferase biochemical luminescence, 10 min | inhibition, % at 10 µM | hit rate 1.5% among 200,000;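 active means inhibition above about 50% when tested at 10 µM, limit read from the data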
Active calls of the source: *; x = no result shown. A selection: hits, their analogues and other compounds. The true share with any hit is near 2.2%.

SMILES	APP 5'UTR act	FLuc act counter	PPC-1+TRAIL kill	NF-kB expr up	C8 TRAIL sens	FLuc inhib CS
COc1ccc(C(C(=O)NC2CCCCC2)N(C(=O)CCl)c2cccc(Cl)c2)cc1 (stereo unspecified)	29.0	1	58.7*	0.09	96.5*	-3.4
COCCN(CCOC)C(=O)c1c[nH]c2ccc(S(=O)(=O)N(C)c3ccc(F)cc3)cc2c1=O	18.2	1.1	6.9	0.97	-22.1	-7.7
Cn1ccc(C(=O)Oc2ccc(C(=O)Nc3ccc(F)cc3F)cc2)n1	24.2	1	27.7	1.95	36.1	-1.6
CN1CCN(Cn2cc(/C=C/C(=O)c3ccccc3)c3ccccc32)CC1	165.0*	0.9	5.7	12.8*	6.7	11.2
C=CCc1c(C)nc(N)[nH]c1=O	-21.6	1	17.5	1.24	-10.5	0.7
Brc1csc(/C=N/Nc2nc3ccccc3s2)c1	161.5*	0.5	28.6	4.39*	34.7	53.7*
COc1cc(OC)cc(C(=O)OCC(=O)c2cc(C)n(CC3CCCO3)c2C)c1 (stereo unspecified)	x	x	x	x	15.3	x
C#CCOCCOCCOCCNc1nc(N2CCN(C(=O)CCCCCCCCCCNC(=O)[C@H](CCCCN)n3cc(C[C@@H](C)CC)nn3)CC2)nc(N2CCN(C(=O)CCCCCCCCCCNC(=O)[C@H](CCCCN)n3cc(C[C@@H](C)CC)nn3)CC2)n1	x	x	x	x	94.8*	x
Cc1ccc(C(=O)N/C(=C\c2cn(C)c3ccccc23)C(=O)NCCCN2CCOCC2)cc1	x	x	x	x	5.7	x
COc1ccc2c(c1)c1nc3n(c(=O)c1n2CC(=O)Nc1ccccc1)CCCS3	x	x	x	x	7.4	x
Cc1ccc(NC2=CC(=O)C(=O)c3ccccc32)c(C)c1	x	x	x	x	37.3	x
N#Cc1ncc(-c2ccc3c(c2)OCCOCCOCCOCCOCCO3)nc1C#N	-21.1	1	13.5	6.66*	-7.2	-2.1
Cc1ccc(N/N=C(\C#N)C(=N)N2CCCCCC2)cc1	167.9*	0.5	41.8	5.88*	31.2	51.2*
O=C(Nc1nc(-c2nc3ccccc3s2)cs1)C1CC1	238.0*	0.5	27.7	5.7*	52.4*	54.5*
COc1ccc(C(=O)N2CCCC(C(=O)O)C2)c2ccccc12 (stereo unspecified)	x	x	x	x	-2.3	x
O=c1c(Cl)c(NCCCO)cnn1-c1nc2ccccc2[nH]1	1.9	0.6	19.0	2.71	5.1	37.6
CCOC(=O)c1ccc2nc(NC(=O)c3ccco3)sc2c1	276.8*	0.5	12.5	4.63*	27.1	51.0*
CCOC(=O)CSc1nc2cc3c(cc2cc1C#N)OCCO3	181.1*	1.1	x	1.22	10.4	-5.2
COc1ccc2c(CC(=O)N3CCc4ccccc43)coc2c1	142.1*	0.6	30.7	4.91*	20.4	41.9
COc1ccc(NC(=O)C2CCCN(S(C)(=O)=O)C2)cc1Cl (stereo unspecified)	x	x	x	x	-1.7	x
O=C(NCCc1ccccc1)NC1CCCCC1	37.9	0.9	5.5	3.4*	12.9	14.0
COc1ccc(C)cc1NC(=O)CO/N=C(\N)CC(=O)NC1CCCCC1	x	x	x	x	2.5	x
N/C(=N\OC(=O)c1ccccc1Cl)c1ccc(Cl)cc1	57.6	0.4	33.1	3.72*	83.1*	56.5*
Cc1ccsc1/C=N/Nc1cccc(C(=O)O)c1	-42.3	0.4	0.8	13.9*	16.1	58.9*
O=C(Nc1ccc(-c2cn3ccccc3n2)cc1)c1cccs1	136.3*	0.3	45.9	2.25	51.9*	73.1*
SMILES	APP 5'UTR act	FLuc act counter	PPC-1+TRAIL kill	NF-kB expr up	C8 TRAIL sens	FLuc inhib CS
Cc1nc(SCCC(=O)O)c2cc(-c3ccccc3)sc2n1	x	x	x	x	62.6*	x
COc1cc(SC)ccc1C(=O)Nc1ccc(C)cc1	184.2*	0.5	22.6	6.57*	25.2	53.8*
CCOC(=O)c1cc(-c2cccnc2)nn1-c1ccccc1C	5.8	1	10.5	1.12	8.1	-3.1
Cc1c(C(=O)NCc2ccc3c(c2)OCO3)sc(=O)n1Cc1cccc(F)c1	x	x	x	x	-9.4	x
O=C(COc1ccc(Cl)cc1)Nc1ncc([N+](=O)[O-])s1	116.1	0.4	36.5	2.11	31.6	58.7*
Cc1oc(-c2cccc(Cl)c2)nc1CN1CCC(C(=O)NCCCN2CCCC2=O)CC1	-15.2	1.1	-6.5	0.94	4.0	-11.8
CSCCC(NC(=O)c1ccc(Cl)c([N+](=O)[O-])c1)C(=O)N1CCN(C/C=C/c2ccccc2)CC1 (stereo unspecified)	x	x	x	x	64.8*	x
COc1cc(F)ccc1CN1CCC(C(=O)Nc2ccc(Oc3ccccc3)nc2)CC1	x	x	x	x	25.9	x
CC1(c2nnnn2Cc2ccccc2)CCC(=O)N1CC1CCCCC1 (stereo unspecified)	x	x	x	x	-7.2	x
CC(C)(C)c1ccc(-c2nc3[nH]c(=O)cc(NC(=O)c4ccco4)n3n2)cc1	x	x	x	x	62.4*	x
O=C1C(=NO)CCCc2ccccc21	x	x	x	x	-7.5	x
COc1cc(SC)ccc1C(=O)Nc1ccon1	48.4	0.7	20.8	2.09	11.2	30.6
N#Cc1ccc(Oc2ccc(S(=O)(=O)N3CCOCC3)cn2)cc1	x	x	x	x	-12.9	x
CCC(C)NC(=O)c1cc2c(=O)[nH]c3ccc(C)cc3c2s1 (stereo unspecified)	x	x	x	x	3.3	x
CCn1ccc(C(=O)Oc2ccc(Cl)cc2)n1	-0.4	0.5	-2.5	1.21	-1.3	53.5*
CCCc1ccc(OC(=O)c2cccs2)cc1	5.7	0.8	-4.0	1.17	-26.5	18.9
Nc1ccc2oc(-c3ccccn3)nc2c1	42.5	0.4	34.4	0.93	31.2	57.5*
O=C(/C=C\c1ccccc1OC(=O)c1ccccc1F)c1cc2ccccc2o1	86.9	0.8	27.3	4.29*	18.0	19.2
COc1ccc(-c2nc3c(Br)c(N)c(Br)cc3o2)cc1	113.2	0.7	x	1.66	20.4	29.1
Cc1ccc(C)c(C(=O)Cn2ncc(Cl)c(Cl)c2=O)c1	-38.2	1	26.3	1.16	96.6*	-3.8
CC1(CCc2ccccc2)NC(=O)NC1=O (stereo unspecified)	x	x	x	x	-1.4	x
CC(=O)Nc1cccc(C(=O)OCC(=O)c2ccccc2Cl)c1	29.4	0.2	12.2	2.24	-8.2	82.3*
Cc1ccc(NCc2nc3ccccc3n2C)cc1	175.3*	0.3	43.9	5.34*	-6.5	69.5*
CC(C)Cn1c(SCC(=O)N2CCCc3ccccc32)nc2ccccc2c1=O	x	x	-6.6	x	x	x
COc1ccc(Cc2nc3ccccc3[nH]2)cc1OC	-7.3	1	6.8	0.84	-7.0	-1.1
SMILES	APP 5'UTR act	FLuc act counter	PPC-1+TRAIL kill	NF-kB expr up	C8 TRAIL sens	FLuc inhib CS
Cc1cc(-c2ccccc2)nc(N/N=C/c2cccnc2)n1	7.8	0.3	37.7	0.96	38.8	74.1*
COc1ccc(Cl)cc1NS(=O)(=O)c1cccc(C(=O)NC2CC2)c1	x	x	x	x	-6.1	x
O=C(Nc1nc2ccc(Cl)cc2s1)c1ccc(Br)o1	111.7	0.7	25.0	3.5*	30.4	30.0
Cc1cc(C)c2sc(N(CCCN(C)C)C(=O)c3ccc(S(=O)(=O)N4CCCc5ccccc54)cc3)nc2c1	x	x	x	x	74.4*	x
O=C1c2ccccc2C(=O)C12OC2c1ccc(Cl)cc1Cl (stereo unspecified)	-24.8	1.1	18.0	4.06*	24.7	-9.1
CCCC(=O)Nc1ccc(-c2nc3cc(C)ccc3o2)cc1	190.3*	0.6	38.9	5.07*	31.4	38.3

Screens deposited in PubChem by several laboratories.
